Converted amounts (≈) assume the structure as drawn. The source made the active and inactive calls. No cut-off for these calls is given here.
How the values were obtained:
Format in all cases: functional
[1] = Antioxidant activity assessed as ABTS radical scavenging activity after 15 mins by TEAC method
Method in brief: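 ABTS radical cation formed from 7 mM ABTS with potassium persulfate (2.4 mM final), held 16 h dark at room temperature, then diluted with water to A734 0.700 ± 0.03. Samples in H2O-EtOH at 5-8 concentrations (0 to 20 µM final). A734 decrease read at 1, 2, 5, 10, 15 min, triplicate, with solvent blanks. Expressed as mM Trolox equivalent to 1.0 mM or 1 mg/mL sample.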

[2] = Antioxidant activity assessed as reduction of […]/ferricyanide complex after 20 mins
Method in brief: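 Samples (0.02-1.0 mg) in water, mixed with […] phosphate buffer pH 6.6 and 1% potassium ferricyanide, 20 min at 50 °C. Reaction stopped with 10% TCA, centrifuged, and supernatant mixed with water and 0.1% FeCl3. A700 read against blank. Means of three independent samples fitted by linear regression. IC50 taken as the concentration giving an absorbance change of 0.50. α-Tocopherol and quercetin used as standards.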

[3] = tested on: Radical scavenging activity; assay: Antioxidant activity assessed as DPPH radical scavenging activity at 15 ug/mL after 30 to 45 mins
Method in brief: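 Sample added to freshly prepared 0.004% DPPH in MeOH (final-volume ratio 50:950 µL), vortexed 15 s. Absorbance at 515 nm read at room temperature after 30-45 min, once steady state was reached. Triplicate. % inhibition = (1 − As/A0) × 100 against control. α-Tocopherol and quercetin used as standards.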

| SMILES | Trolox equivalent antioxidant capacity (TEAC) [1] | IC50 [2] | Activity [1] | Activity [3] | Activity [2] |
| --- | --- | --- | --- | --- | --- |
| COC(=O)/C=C/c1cc(O)cc(O[C@@H]2O[C@H](CO)[C@@H](O)[C@H](O)[C@H]2O)c1 | 0.35 mM | 630.8 µg/mL (≈ 1770 µM) |  |  |  |
| O=c1c(O)c(-c2ccc(O)c(O)c2)oc2cc(O)cc(O)c12 [QUERCETIN] |  | 24.4 µg/mL (≈ 80.7 µM) | 4.26 mM | 87% |  |
| OC[C@H]1O[C@@H](OCCc2ccccc2)[C@H](O)[C@@H](O)[C@@H]1O |  |  | inactive |  | inactive |
| O=C(/C=C/c1ccc(O)c(O)c1)O[C@@H]1O[C@H](CO)[C@@H](O)[C@H](O)[C@H]1O | 1.91 mM | 33.5 µg/mL (≈ 97.9 µM) |  | 72% |  |
| O=C(O[C@@H]1O[C@H](CO)[C@@H](O)[C@H](O)[C@H]1O)c1ccc(O[C@@H]2O[C@H](CO)[C@@H](O)[C@H](O)[C@H]2O)cc1 | 0.28 mM | 735.4 µg/mL (≈ 1590 µM) |  |  |  |
| C[C@@H]1O[C@@H](Oc2cc(O)c3c(=O)c(O[C@@H]4O[C@H](CO)[C@@H](O)[C@H](O)[C@H]4O)c(-c4ccc(O[C@@H]5O[C@H](CO)[C@@H](O)[C@H](O)[C@H]5O)c(O)c4)oc3c2)[C@H](O)[C@H](O)[C@H]1O [MORICANDIN] | 1.23 mM | 48.1 µg/mL (≈ 62.3 µM) |  | 60% |  |
| COC(=O)/C=C/c1ccc(O[C@@H]2O[C@H](CO)[C@@H](O)[C@H](O)[C@H]2O)c(O)c1 | 0.89 mM | 486.2 µg/mL (≈ 1360 µM) |  |  |  |
| O=C(/C=C/c1ccc(O[C@@H]2O[C@H](CO)[C@@H](O)[C@H](O)[C@H]2O)c(O)c1)O[C@@H]1O[C@H](CO)[C@@H](O)[C@H](O)[C@H]1O | 1.06 mM | 95.9 µg/mL (≈ 190 µM) |  |  |  |
| Cc1c(C)c2c(c(C)c1O)CC[C@@](C)(CCC[C@H](C)CCC[C@H](C)CCCC(C)C)O2 [ALPHA-TOCOPHEROL] |  | 106.9 µg/mL (≈ 248 µM) |  | 87% |  |
| O=C(O[C@@H]1O[C@H](CO)[C@@H](O)[C@H](O)[C@H]1O)c1ccc(O)cc1 |  |  | inactive |  | inactive |

— ChEMBL document CHEMBL1158729, “Antioxidant phenolic glycosides from Moricandia arvensis” (J Nat Prod, 2005)
